Measurements from publication PMC9352467 (Neoplasia (New York, N.Y.), 2022).
Marks after values point to notes of the source that are not given here. Values belong to the molecule of their own block, whether it stands above or below them.

Legend:
SW48 = assay: Cell viability assay; type: cell-based; conditions: Homo sapiens, SW48, 72 h, read-out: IC50 (mean ± SD)
KG-1 = assay: Cell viability assay; type: cell-based; conditions: Homo sapiens, KG-1, 72 h, read-out: IC50 (mean ± SD)
MV-4-11 = assay: Cell viability assay; type: cell-based; conditions: Homo sapiens, MV4-11, 72 h, read-out: IC50 (mean ± SD)
HT-29 = assay: Cell viability assay; type: cell-based; conditions: Homo sapiens, HT-29, 72 h, read-out: IC50 (mean ± SD)
[1] = test system: panel of 28 human cancer cell lines; assay: Cell viability assay, whole panel; type: cell-based; conditions: 72 h, read-out: Average IC50 over the cell line panel
DU 145 = assay: Cell viability assay; type: cell-based; conditions: Homo sapiens, DU-145, 72 h, read-out: IC50 (mean ± SD)
PC-3 = assay: Cell viability assay; type: cell-based; conditions: Homo sapiens, PC-3, 72 h, read-out: IC50 (mean ± SD)
LNCaP = assay: Cell viability assay; type: cell-based; conditions: Homo sapiens, 72 h, read-out: IC50 (mean ± SD)
SW620 = assay: Cell viability assay; type: cell-based; conditions: Homo sapiens, SW-620, 72 h, read-out: IC50 (mean ± SD)
TOV-112D = assay: Cell viability assay; type: cell-based; conditions: Homo sapiens, TOV112D, 72 h, read-out: IC50 (mean ± SD)
Panc 02.03 = assay: Cell viability assay; type: cell-based; conditions: Homo sapiens, Panc 02.03, 72 h, read-out: IC50 (mean ± SD)
SUIT-2 = assay: Cell viability assay; type: cell-based; conditions: Homo sapiens, SUIT-2, 72 h, read-out: IC50 (mean ± SD)
HCT-116 = assay: Cell viability assay; type: cell-based, Human
HCT-116 and RKO cells = assay: Western blotting of neddylation, CRLs substrates and DNA damage markers; type: cell-based, Human; conditions: 24 h
Procedure, shortened: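 HCT-116 and RKO cells were treated with test compound or a reference NAE inhibitor; DNA damage markers (γH2AX, p-Chk1 Ser317, p-Chk2 T68) were read after 24 h. Lysis was in SDS buffer (50 mM Tris-HCl pH 6.8, 2% SDS, 100 mM DTT) with 10 min boiling. Lysates were run on 10% gels at 150 V for 1 h, blocked in 5% milk/TBST, and probed with primaries at 1:1000 and HRP secondaries. Three repeats.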

Capan-1 = assay: Cell viability assay; type: cell-based; conditions: Homo sapiens, CAPAN-1, 72 h, read-out: IC50 (mean ± SD)
HGC-27 = assay: Cell viability assay; type: cell-based; conditions: Homo sapiens, HGC-27, 72 h, read-out: IC50 (mean ± SD)
G-361 = assay: Cell viability assay; type: cell-based; conditions: Homo sapiens, G-361, 72 h, read-out: IC50 (mean ± SD)
Jurkat, Clone E6-1 = assay: Cell viability assay; type: cell-based; conditions: Homo sapiens, 72 h, read-out: IC50 (mean ± SD)
MIA PaCa-2 = assay: Cell viability assay; type: cell-based; conditions: Homo sapiens, MIA PaCa-2, 72 h, read-out: IC50 (mean ± SD)
CHL-1 = assay: Cell viability assay; type: cell-based; conditions: Homo sapiens, CHL-1, 72 h, read-out: IC50 (mean ± SD)
HCT 15 = assay: Cell viability assay; type: cell-based; conditions: Homo sapiens, HCT-15, 72 h, read-out: IC50 (mean ± SD)
OVCAR-8 = assay: Cell viability assay; type: cell-based; conditions: Homo sapiens, OVCAR-8, 72 h, read-out: IC50 (mean ± SD)
NCI-H226 = assay: Cell viability assay; type: cell-based; conditions: Homo sapiens, NCI-H226, 72 h, read-out: IC50 (mean ± SD)
NOMO-1 = assay: Cell viability assay; type: cell-based; conditions: Homo sapiens, NOMO-1, 72 h, read-out: IC50 (mean ± SD)
SW480 = assay: Cell viability assay; type: cell-based; conditions: Homo sapiens, SW480, 72 h, read-out: IC50 (mean ± SD)
[2] = Plasma pharmacokinetic studies; type: in vivo, Sprague-Dawley (SD) rats; conditions: male, Sprague-Dawley, rat, 3 mg/kg
Procedure, shortened: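 Male Sprague-Dawley rats (200–250 g) were fasted 12 h and dosed with test compound or reference at 1 mg/kg i.v. or 3 mg/kg p.o. The i.v. vehicle was DMSO/EtOH/PEG300/NaCl (5/5/40/50); the p.o. vehicle was DMSO/0.5% HPMC (5/95). Blood was sampled over time and assayed by LC/MS/MS. Three animals per time point; non-compartmental analysis.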

NCI-N87 = assay: Cell viability assay; type: cell-based; conditions: Homo sapiens, NCI-N87, 72 h, read-out: IC50 (mean ± SD)
RKO = assay: Cell viability assay; type: cell-based, Human
THP-1 = assay: Cell viability assay; type: cell-based; conditions: Homo sapiens, THP-1, 72 h, read-out: IC50 (mean ± SD)
COLO 205 = assay: Cell viability assay; type: cell-based; conditions: Homo sapiens, COLO 205, 72 h, read-out: IC50 (mean ± SD)
[3] = 1 mg/kg i.v.; SD rats plasma; ref [25]; cited from earlier work

IC50 (SW48): 79.5 ± 23.1 nM
IC50 (MV-4-11): 121 ± 1.79 nM
IC50 (HT-29): 296 ± 32.3 nM
IC50 [1]: 647 nM
IC50 (PC-3): 2430 ± 1050 nM
IC50 (LNCaP): 52.5 ± 13.4 nM
IC50 (SW620): 5550 ± 2370 nM
IC50 (Panc 02.03): 356 ± 39.1 nM
IC50 (HCT-116; Homo sapiens, HCT-116, 72 h, read-out: IC50 (mean ± SD)): 60.8 ± 11.7 nM
IC50 (Jurkat, Clone E6-1): 284 ± 95.6 nM
IC50 (MIA PaCa-2): 109 ± 16.1 nM
IC50 (HCT 15): 294 ± 80.3 nM
IC50 (OVCAR-8): 541 ± 64.2 nM
IC50 (NCI-H226): 1040 ± 624 nM
IC50 (SW480): 1090 ± 91.7 nM
bioavailability ([2]; oral): 12.4%
AUC(0-t) ([2]; po): 208 ng·h/mL
Cmax ([2]; po): 64 ng/mL
Tmax ([2]; po): 0.92 h
half-life ([2]; po): 5.5 h
IC50 (THP-1): 60.1 ± 32.2 nM
IC50 (COLO 205): 54.2 ± 2.47 nM
Compound: NS(=O)(=O)OC[C@@H]1C[C@@H](n2ccc3c(N[C@H]4CCc5ccccc54)ncnc32)C[C@@H]1O [MLN4924]
IC50 (KG-1): 936 ± 258 nM
IC50 (DU 145): 86.5 ± 15.1 nM
IC50 (TOV-112D): 229 ± 104 nM
IC50 (SUIT-2): 204 ± 29.1 nM
DNA damage (γH2AX levels) (HCT-116 and RKO cells): accumulation of DNA double-strand breaks
IC50 (Capan-1): 96.5 ± 10.1 nM
IC50 (HGC-27): 98.5 ± 28.3 nM
IC50 (G-361): 1430 ± 684 nM
IC50 (CHL-1): 320 ± 122 nM
IC50 (NOMO-1): 627 ± 77.8 nM
IC50 (NCI-N87): 865 ± 77.5 nM
IC50 (RKO; Homo sapiens, 72 h, read-out: IC50 (mean ± SD)): 150 ± 26.4 nM
AUClast [3]: 560^a ng*h/mL
CL [3]: 29.70^a mL/min/kg
T1/2 [3]: 0.71^a h
Vss_obs [3]: 1783^a mL/kg

Compound: CCOc1cccc(F)c1C#Cc1cn([C@@H]2O[C@H](CNS(N)(=O)=O)[C@@H](O)[C@H]2O)c2ncnc(N)c12 [TAS4464]
sensitivity of cell proliferation (HCT-116; HCT-116, Supplemental Figure 1b): profoundly sensitive
sensitivity of cell proliferation (RKO; Supplemental Figure 1b): profoundly sensitive
